The values below come from ChEMBL document CHEMBL1932939, “Synthesis and cytotoxic evaluation of thiourea and N-bis-benzothiazole derivatives: a novel class of cytotoxic agents” (Bioorg Med Chem Lett, 2012).

Usually IC50 stands for the concentration that gives 50% inhibition. High values mean a need for much substance, low ones inhibition by little substance.

Bounds are passed on as bounds.

For experiment [1], the system named is U-937. Kind of experiment: Cytotoxicity against human U937 cells after 48 hrs by MTT assay. It is filed as functional, cell-based. The procedure, abridged:
(§1)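 IC50 is taken as the concentration that gives a 50% drop in cell number relative to control cultures grown without inhibitor. Etoposide serves as the standard positive-control drug.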
Background: Tetrazolium dyes change colour on reduction, which living cells bring about.

Experiment [2] has as its system THP-1. Description: Cytotoxicity against human THP1 cells after 48 hrs by MTT assay. It is filed as functional, cell-based. The note with it: THP-1, 48 h. The essentials:
as §1

Experiment [3] relates to B16-F10. Kind of experiment: Cytotoxicity against mouse B16F10 cells after 48 hrs by MTT assay. It is filed as functional, cell-based. To be noted: B16-F10, 48 h. The procedure, abridged: as §1
Experiment [4] concerns THP-1. Description: Ratio of IC50 for human U937 cells to IC50 for human THP1 cells after 48 hrs by MTT assay. The format is functional.
Experiment [5] deals with THP-1. Description: Ratio of IC50 for mouse B16F10 cells to IC50 for human THP1 cells after 48 hrs by MTT assay. The format is functional.

Consider `S=C(Nc1ccccc1)Nc1nc2ccccc2s1`, for which the concentration for half-maximal inhibition (IC50) was > 50 µM in experiment [1] (Homo sapiens, U-937, 48 h); 36.5 µM in experiment [2]; > 50 µM in experiment [3].
Consider `Fc1ccc(NC(=S)Nc2nc3ccccc3s2)cc1`, for which the IC50 is 32 µM in experiment [1] (Homo sapiens, U-937, 48 h); 26.7 µM in experiment [2]; > 50 µM in experiment [3].
The corresponding values for `S=C(Nc1ccc(Cl)cc1)Nc1nc2ccccc2s1` are > 50 µM, 39 µM and > 50 µM.
Turning to `Fc1ccc2nc(NC(=S)Nc3ccccc3)sc2c1`, the concentration for half-maximal inhibition (IC50) in experiment [1] (Homo sapiens, U-937, 48 h) was > 50 µM; in experiment [2] it was 46.6 µM; in experiment [3], > 50 µM.
For the compound `Fc1ccc(NC(=S)Nc2nc3ccc(F)cc3s2)cc1`, the half-maximal inhibitory concentration (IC50) in experiment [1] (Homo sapiens, U-937, 48 h) worked out at 16.2 µM; in experiment [2], 34.6 µM; in experiment [3], 47.7 µM.
The like results for `Fc1ccc2nc(NC(=S)Nc3ccc(Cl)cc3)sc2c1` were, in that order, 18.7 µM, 31.2 µM and 48.1 µM.
The like results for `S=C(Nc1ccccc1)Nc1nc2c(Cl)cccc2s1` were, in that order, > 50 µM, 31.8 µM and > 50 µM.
The like results for `Fc1ccc(NC(=S)Nc2nc3c(Cl)cccc3s2)cc1` were, in that order, > 50 µM, > 50 µM and > 50 µM.
Regarding `Cc1ccc2nc(NC(=S)Nc3ccccc3)sc2c1`, the IC50 in experiment [1] (Homo sapiens, U-937, 48 h) was > 50 µM; in experiment [2] it was > 50 µM; in experiment [3] it was > 50 µM.
As for `Cc1ccc2nc(NC(=S)Nc3ccc(F)cc3)sc2c1`, the half-maximal inhibitory concentration (IC50) in experiment [1] (Homo sapiens, U-937, 48 h) was > 50 µM; in experiment [2], 36.9 µM; in experiment [3] it was > 50 µM.
Take `CCOc1ccc2nc(NC(=S)Nc3ccccc3)sc2c1`: the IC50 was 37.7 µM in experiment [1] (Homo sapiens, U-937, 48 h); 43.8 µM in experiment [2]; > 50 µM in experiment [3].
For `CCOc1ccc2nc(NC(=S)Nc3ccc(F)cc3)sc2c1`, the concentration for half-maximal inhibition (IC50) in experiment [1] (Homo sapiens, U-937, 48 h) was 28.1 µM; in experiment [2], 39.5 µM; in experiment [3], > 50 µM.
The like results for `c1ccc2sc(Nc3nc4ccccc4s3)nc2c1` were, in that order, 40 µM, 28.8 µM and > 50 µM.
Regarding `Clc1ccc2nc(Nc3nc4ccccc4s3)sc2c1`, the IC50 in experiment [1] (Homo sapiens, U-937, 48 h) is > 50 µM; in experiment [2], 45.4 µM; in experiment [3] it was > 50 µM.
As to `Fc1ccc2nc(Nc3nc4ccc(F)cc4s3)sc2c1`, the IC50 in experiment [1] (Homo sapiens, U-937, 48 h) stood at 27.4 µM; in experiment [2], 17.5 µM; in experiment [3] it was 47.5 µM.
The corresponding values for `Fc1ccc2nc(Nc3nc4ccc(Cl)cc4s3)sc2c1` are > 50 µM, 41 µM and 41.9 µM.
Consider `Fc1ccc2nc(Nc3nc4c(Cl)cccc4s3)sc2c1`, for which the IC50 is > 50 µM in experiment [1] (Homo sapiens, U-937, 48 h); 36.2 µM in experiment [2]; > 50 µM in experiment [3].
`Cc1ccc2nc(Nc3nc4ccccc4s3)sc2c1`: the half-maximal inhibitory concentration (IC50) is 48.4 µM in experiment [1] (Homo sapiens, U-937, 48 h); 34.2 µM in experiment [2]; > 50 µM in experiment [3].
In the case of `CCOc1ccc2nc(Nc3nc4ccccc4s3)sc2c1`, the 50% inhibitory concentration (IC50) in experiment [1] (Homo sapiens, U-937, 48 h) was > 50 µM; in experiment [2], 37.1 µM; in experiment [3], > 50 µM.
In the case of `CCOc1ccc2nc(Nc3nc4ccc(F)cc4s3)sc2c1`, the IC50 in experiment [1] (Homo sapiens, U-937, 48 h) is 26.6 µM; in experiment [2], 39 µM; in experiment [3], 33.2 µM.
As for `Fc1ccc2nc(Nc3nc4ccccc4s3)sc2c1`, the half-maximal inhibitory concentration (IC50) is 40.6 µM in experiment [1] (Homo sapiens, U-937, 48 h); 43.5 µM in experiment [1] (u-937); > 50 µM in experiment [2]; > 50 µM in experiment [3].
As for `Clc1cccc2sc(Nc3nc4ccccc4s3)nc12`, the IC50 in experiment [1] (Homo sapiens, U-937, 48 h) is > 50 µM; in experiment [2], > 50 µM; in experiment [3], 29.5 µM.
In the case of `Cc1ccc2nc(Nc3nc4ccc(F)cc4s3)sc2c1`, the IC50 was > 50 µM in experiment [1] (Homo sapiens, U-937, 48 h); > 50 µM in experiment [2]; 29.6 µM in experiment [3].
Consider `COc1cc([C@@H]2c3cc4c(cc3[C@@H](O[C@@H]3O[C@@H]5CO[C@@H](C)O[C@H]5[C@H](O)[C@H]3O)[C@H]3COC(=O)[C@H]23)OCO4)cc(OC)c1O` [ETOPOSIDE], for which the IC50 in experiment [3] is 18.7 µM. The “Ratio IC50” value in experiment [4] and in experiment [5] was 9 each time.
